Measurements as given in publication PMC2857554 (Nature chemical biology, 2010).

Columns and labels:
[1] = tested on: UTRM10 cells; assay: Centriole overduplication under hydroxyurea; assay type: cell-based; conditions: 10 or 25 µM with hydroxyurea, 48 hours
In short: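 UTRM10 cells co-treated for 48 h with hydroxyurea (4 mM) plus test compound (10 or 25 µM) or DMSO vehicle. Centrioles were scored by centrin immunostaining, with about 433–485 cells counted per condition. Results are mean ± SD of three independent experiments.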

[2] = tested on: Hela S3 or U2OS cells; assay: Centrosome duplication in cycling cells; assay type: cell-based; conditions: 10 µM, 1 or 2 cell doublings
In short: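 Hela S3 and U2OS cells on 12-mm coverslips were synchronized, then cycled in test compound or DMSO for one or two cell cycles. Mitotic spindles were stained for centrin, α-tubulin and DNA. The percentage of mitotic cells with fewer than 4 centrin dots was scored, counting 135–300 cells per arm. Results are mean ± SD from three independent experiments.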

[3] = tested on: U2OS cells; assay: Mitotic escape assay; assay type: cell-based
[4] = target: Aurora B (Homo sapiens, UniProt Q96GD4); assay: Lanthascreen in vitro assay on Aurora B; assay type: binding; conditions: in vitro assays
Sequence of Aurora B (Q96GD4 whole entry): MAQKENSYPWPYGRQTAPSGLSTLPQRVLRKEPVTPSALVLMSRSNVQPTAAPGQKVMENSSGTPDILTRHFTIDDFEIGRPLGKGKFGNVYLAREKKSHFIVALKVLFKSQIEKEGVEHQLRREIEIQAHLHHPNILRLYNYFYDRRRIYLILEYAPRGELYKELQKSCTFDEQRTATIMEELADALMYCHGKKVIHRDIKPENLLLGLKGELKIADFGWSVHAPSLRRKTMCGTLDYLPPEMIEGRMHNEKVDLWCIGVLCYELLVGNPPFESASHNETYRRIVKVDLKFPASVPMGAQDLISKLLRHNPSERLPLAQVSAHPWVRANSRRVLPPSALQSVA

[5] = tested on: U2OS cells with Plk4 overexpression; assay: Proliferation assay of PLK4-overexpressing U2OS cells; assay type: cell-based; conditions: 48, 72, 96 hours
[6] = tested on: U2OS cells; assay: Intracellular Aurora B kinase activity, immunoblot; assay type: cell-based; conditions: taxol and MG132, mitotic shake-off
[7] = tested on: U2OS H2B–GFP cells with Plk4 overexpression; assay: Time-lapse of mitosis in cells with extra centrosomes; assay type: cell-based; conditions: extra centrosome containing cells
In short: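 U2OS H2B–GFP cells with doxycycline-inducible Plk4 were blocked in thymidine for 18 h, then released into doxycycline (2 µg·ml−1) for 10 h. A second 18 h thymidine block followed, then release into medium for 6 h. Cells were treated with 5 µM test compound and imaged by time-lapse at 37°C, 5% CO2.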

[8] = tested on: PtK2 cells stably expressing HsMad2-EYFP; assay: Mad2 kinetochore establishment assay; assay type: cell-based, Potorous tridactylus; conditions: 10 µM, NEB to NER
[9] = tested on: HCT116 cells; assay: PARP cleavage immunoblot; assay type: cell-based
In short: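 HCT116 cells in McCoy's 5A with 10% FBS were treated with test compound at a series of concentrations. Lysates were collected at 24, 48 and 72 h and immunoblotted for PARP cleavage.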

[10] = tested on: hTERT-RPE1 cells; assay: PARP cleavage immunoblot; assay type: cell-based; conditions: 25 µM
[11] = tested on: Hela S3 cells expressing histone H2B-GFP; assay: Mitotic escape, time-lapse, nocodazole arrest; assay type: cell-based; conditions: nocodazole-arrested cells
In short: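 Hela S3 cells expressing H2B-GFP were treated with nocodazole with or without test compound. They were imaged in a heated chamber (37°C, 5% CO2), with DIC and GFP frames every 5 min across 5 z-planes. Mitotic exit was scored by nuclear envelope reassembly, counting 150 cells per population.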

[12] = tested on: HCT116 cells; assay: Proliferation assay; assay type: cell-based
[13] = tested on: MCF10A cells; assay: PARP cleavage immunoblot; assay type: cell-based; conditions: 25 µM
[14] = tested on: HCT116 cells; assay: Colony outgrowth assay; assay type: cell-based; conditions: 5–10 µM, 10 days
[15] = tested on: UTRM10 cells expressing LAP-Mps1 M602Q; assay: pHistone H3 immunoblot in cells expressing inhibitor-resistant Mps1; assay type: cell-based; conditions: thymidine/taxol arrest; VX-680 2 µM
[16] = tested on: mammalian cells; conditions: cited from earlier work
[17] = tested on: Mps1; conditions: cited from earlier work

Row | SMILES | effect on centriole overduplication [1] | mitotic cells containing less than 4 centrioles, versus vehicle [2] | 4c pHistone H3 negative cells, flow cytometry ([3]; nocodazole-arrested cells) | cyclin B protein levels ([3]; thymidine/nocodazole arrest, 4 hrs inhibitor, reversed by MG132) | activity against Aurora B in vitro [4] | additional cytotoxicity versus parental U2OS [5] | phosphorylation of Aurora B at Thr232 [6] | decrease in time spent in mitosis [7] | less time spent in mitosis versus DMSO [8] | onset of PARP cleavage (apoptosis) [9] | apoptosis-associated PARP cleavage [10] | time within which the majority of cells escape mitosis [11] | cytotoxic concentrations [12] | apoptosis-associated PARP cleavage [13] | cell viability and clonal survival [14] | hyperphosphorylation status of Mps1 (mobility shift) [6] | mitotic escape despite LAP-Mps1 M602Q [15] | effectiveness in mammalian cells [16] | inhibition of Mps1 kinase activity in S. cerevisiae [17]
1 | COc1cc(N2CCC(O)CC2)ccc1Nc1cc(Nc2ccccc2S(=O)(=O)C(C)C)c2cc[nH]c2n1 [Mps1-IN-1] | no effect | no significant difference | dose-dependent accumulation of 4c pHistone H3 negative cells | dropped with increasing concentration | does not exhibit activity against Aurora B | no detectable additional cytotoxicity | dose-dependent reduction | 4 fold | roughly 40% | 48 h | little-to-no apoptosis-associated PARP cleavage | ≤ 1 h | 5 to 10 µM | little-to-no apoptosis-associated PARP cleavage | severe loss of cell viability and clonal survival | – | – | – | –
2 | Cc1cc(Nc2cc(N3CCN(C)CC3)nc(Sc3ccc(NC(=O)C4CC4)cc3)n2)n[nH]1 [VX-680] | – | – | – | – | – | – | inhibited | – | – | – | – | – | – | – | – | did not adversely affect | still capable of executing an efficient mitotic escape | – | –
3 | O=c1[nH]c2ccc(Br)cc2o1 [cincreasin] | – | – | – | – | – | – | – | – | – | – | – | – | – | – | – | – | – | ineffective | effective
